Results as given in ChEMBL document CHEMBL1157026, “Novel antileishmanial chalconoids: synthesis and biological activity of 1- or 3-(6-chloro-2H-chromen-3-yl)propen-1-ones” (Eur J Med Chem, 2010).

Key:
Leishmania major = test: Antileishmanial activity against Leishmania major MRHO/IR/75/ER promastigote infected in BALB/c mouse peritoneal macrophage after 24 hrs by MTT assay; assay type: functional, organism-based
Outline: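 L. major vaccine strain MRHO/IR/75/ER, maintained by passage in BALB/c mice, grown on blood agar at 25 °C. Log-phase promastigotes at 2 × 10⁶/mL were put in phenol red-free RPMI 1640 with 10% FCS, 2 mM glutamine, pH ~7.2 and antibiotics, with serial drug dilutions, for 24 h at 25 °C. MTT (0.5 mg/mL) was added for 4 h at 37 °C; pellets were dissolved in DMSO and read on a plate reader. IC50 was determined.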

[1] = Cytotoxicity against BALB/c mouse peritoneal macrophage after 24 hrs by MTT assay; assay type: cell-based; details: peritoneal macrophage cell
Outline: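 Mouse peritoneal macrophages were seeded at 2 × 10⁵ cells/well. After adherence, the medium was replaced with medium holding one concentration per compound. Plates were incubated 24 h at 37 °C in humidified 5% CO2. Controls got culture medium plus DMSO. Viability was read by MTT colorimetric assay.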

Compound	IC50 (Leishmania major)	Activity [1]
COc1cc(C(=O)/C=C/C2=Cc3cc(Cl)ccc3OC2)cc(OC)c1OC	2.06 µM	Non-toxic
O=C(/C=C/c1ccccc1Br)C1=Cc2cc(Cl)ccc2OC1	1.33 µM	Non-toxic
Cc1ccc(/C=C/C(=O)C2=Cc3cc(Cl)ccc3OC2)cc1	2.75 µM	Non-toxic
COc1ccc(OC)c(/C=C/C(=O)C2=Cc3cc(Cl)ccc3OC2)c1	3 µM	Non-toxic
COc1cccc(/C=C/C(=O)C2=Cc3cc(Cl)ccc3OC2)c1OC	2.8 µM	Non-toxic
O=C(/C=C/C1=Cc2cc(Cl)ccc2OC1)c1ccccc1F	2.22 µM	Non-toxic
O=C(/C=C/C1=Cc2cc(Cl)ccc2OC1)c1ccccc1Cl	1.22 µM	Non-toxic
O=C(/C=C/C1=Cc2cc(Cl)ccc2OC1)c1ccc(Cl)cc1Cl	1.91 µM	Non-toxic
MEGLUMINE ANTIMONATE		40%
